According to ChEMBL document CHEMBL5724801, “EUbOPEN Chemogenomics Library - Multiplex” (2024):
“And” between values parts separate entries of the source, which are not always exact repeats. Equal values may be shown once.

Columns and labels:
HEK-293T = assay: Multiplex assay against HEK293T; assay type: toxicity, cell-based; details: human
Method in brief: (§1)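 Compound was added to live cells that had been stained at seeding with Hoechst33342, BioTracker Green Microtubule Cytoskeleton Dye, MitoTracker Red and Annexin V Alexa Fluor 680, and imaging followed on a CQ1 microscope at 37°C and 5% CO2. CellPathfinder machine-learning gating divided cells into Hoechst high-intensity objects or normal cells, normal cells into healthy, pyknosed or fragmented nuclei, and pyknosed cells into mitotic or apoptotic. Tubulin, mitochondrial-mass and membrane-permeability phenotypes are per cents of healthy-nucleus cells.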

U2OS = assay: Multiplex assay against U2OS; assay type: toxicity, cell-based; details: human; method in brief: as §1
[1] = 12 h, 1 µM, compound concentration 1 uM
[2] = 12 h, 10 µM, compound concentration 10 uM
[3] = 24 h, 1 µM, compound concentration 1 uM
[4] = 24 h, 10 µM, compound concentration 10 uM
[5] = 48 h, 1 µM, compound concentration 1 uM
[6] = 48 h, 10 µM, compound concentration 10 uM

SMILES: O=C1[C@H](Cc2ccc(O)cc2)N2C(=O)CCN(C(=O)NCc3ccccc3)[C@H]2CN1Cc1cccc2ccccc12
- Population Apoptotic (%) (HEK-293T; [1]): 44% and 46%
- Population Fragmented Nuclei (%) (HEK-293T; [1]): 6% and 7%
- Population Healthy Nuclei (%) (HEK-293T; [1]): 80% and 78%
- Population Hoechst High Intensity Objects (%) (HEK-293T; [1]): 6% and 8%
- Population Membrane Permeable-Phenotype (%) (HEK-293T; [1]): 0%
- Population Mitochondria Different-Phenotype (%) (HEK-293T; [1]): 54% and 68%
- Population Mitotic Cells (%) (HEK-293T; [1]): 55% and 53%
- Population Normal (%) (HEK-293T; [1]): 93% and 91%
- Population Pyknosed Nuclei (%) (HEK-293T; [1]): 12% and 13%
- Population Tubulin-Different-Phenotype (%) (HEK-293T; [1]): 46% and 33%
- Total Cell Count (HEK-293T; [1]): 374 and 259
- Population Apoptotic (%) (HEK-293T; [2]): 68% and 60%
- Population Fragmented Nuclei (%) (HEK-293T; [2]): 5%
- Population Healthy Nuclei (%) (HEK-293T; [2]): 74% and 82%
- Population Hoechst High Intensity Objects (%) (HEK-293T; [2]): 11% and 14%
- Population Membrane Permeable-Phenotype (%) (HEK-293T; [2]): 0%
- Population Mitochondria Different-Phenotype (%) (HEK-293T; [2]): 90% and 93%
- Population Mitotic Cells (%) (HEK-293T; [2]): 31% and 40%
- Population Normal (%) (HEK-293T; [2]): 88% and 85%
- Population Pyknosed Nuclei (%) (HEK-293T; [2]): 20% and 11%
- Population Tubulin-Different-Phenotype (%) (HEK-293T; [2]): 76% and 67%
- Total Cell Count (HEK-293T; [2]): 340 and 257
- Population Apoptotic (%) (HEK-293T; [3]): 23% and 55%
- Population Fragmented Nuclei (%) (HEK-293T; [3]): 7% and 8%
- Population Healthy Nuclei (%) (HEK-293T; [3]): 80% and 77%
- Population Hoechst High Intensity Objects (%) (HEK-293T; [3]): 7% and 8%
- Population Membrane Permeable-Phenotype (%) (HEK-293T; [3]): 0%
- Population Mitochondria Different-Phenotype (%) (HEK-293T; [3]): 49% and 47%
- Population Mitotic Cells (%) (HEK-293T; [3]): 76% and 45%
- Population Normal (%) (HEK-293T; [3]): 92% and 91%
- Population Pyknosed Nuclei (%) (HEK-293T; [3]): 11% and 14%
- Population Tubulin-Different-Phenotype (%) (HEK-293T; [3]): 38% and 24%
- Total Cell Count (HEK-293T; [3]): 470 and 305
- Population Apoptotic (%) (HEK-293T; [4]): 68% and 74%
- Population Fragmented Nuclei (%) (HEK-293T; [4]): 7% and 9%
- Population Healthy Nuclei (%) (HEK-293T; [4]): 75% and 77%
- Population Hoechst High Intensity Objects (%) (HEK-293T; [4]): 11% and 14%
- Population Membrane Permeable-Phenotype (%) (HEK-293T; [4]): 0%
- Population Mitochondria Different-Phenotype (%) (HEK-293T; [4]): 94% and 95%
- Population Mitotic Cells (%) (HEK-293T; [4]): 31% and 25%
- Population Normal (%) (HEK-293T; [4]): 88% and 85%
- Population Pyknosed Nuclei (%) (HEK-293T; [4]): 16% and 12%
- Population Tubulin-Different-Phenotype (%) (HEK-293T; [4]): 65% and 70%
- Total Cell Count (HEK-293T; [4]): 278 and 249
- Population Apoptotic (%) (HEK-293T; [5]): 30% and 50%
- Population Fragmented Nuclei (%) (HEK-293T; [5]): 14% and 11%
- Population Healthy Nuclei (%) (HEK-293T; [5]): 78% and 81%
- Population Hoechst High Intensity Objects (%) (HEK-293T; [5]): 4% and 3%
- Population Membrane Permeable-Phenotype (%) (HEK-293T; [5]): 0%
- Population Mitochondria Different-Phenotype (%) (HEK-293T; [5]): 34% and 29%
- Population Mitotic Cells (%) (HEK-293T; [5]): 69% and 50%
- Population Normal (%) (HEK-293T; [5]): 95% and 96%
- Population Pyknosed Nuclei (%) (HEK-293T; [5]): 6% and 7%
- Population Tubulin-Different-Phenotype (%) (HEK-293T; [5]): 26% and 19%
- Total Cell Count (HEK-293T; [5]): 730 and 472
- Population Apoptotic (%) (HEK-293T; [6]): 71% and 57%
- Population Fragmented Nuclei (%) (HEK-293T; [6]): 8% and 11%
- Population Healthy Nuclei (%) (HEK-293T; [6]): 79% and 73%
- Population Hoechst High Intensity Objects (%) (HEK-293T; [6]): 10% and 20%
- Population Membrane Permeable-Phenotype (%) (HEK-293T; [6]): 0%
- Population Mitochondria Different-Phenotype (%) (HEK-293T; [6]): 94% and 88%
- Population Mitotic Cells (%) (HEK-293T; [6]): 28% and 42%
- Population Normal (%) (HEK-293T; [6]): 89% and 79%
- Population Pyknosed Nuclei (%) (HEK-293T; [6]): 11% and 14%
- Population Tubulin-Different-Phenotype (%) (HEK-293T; [6]): 63% and 72%
- Total Cell Count (HEK-293T; [6]): 297 and 232
- Population Apoptotic (%) (U2OS; [1]): 91% and 84%
- Population Fragmented Nuclei (%) (U2OS; [1]): 13% and 21%
- Population Healthy Nuclei (%) (U2OS; [1]): 74% and 66%
- Population Hoechst High Intensity Objects (%) (U2OS; [1]): 4% and 0%
- Population Membrane Permeable-Phenotype (%) (U2OS; [1]): 4% and 5%
- Population Mitochondria Different-Phenotype (%) (U2OS; [1]): 1% and 8%
- Population Mitotic Cells (%) (U2OS; [1]): 8% and 15%
- Population Normal (%) (U2OS; [1]): 96% and 99%
- Population Pyknosed Nuclei (%) (U2OS; [1]): 12% and 11%
- Population Tubulin-Different-Phenotype (%) (U2OS; [1]): 1% and 4%
- Total Cell Count (U2OS; [1]): 200 and 113
- Population Apoptotic (%) (U2OS; [2]): 60% and 72%
- Population Fragmented Nuclei (%) (U2OS; [2]): 32% and 19%
- Population Healthy Nuclei (%) (U2OS; [2]): 50% and 67%
- Population Hoechst High Intensity Objects (%) (U2OS; [2]): 3% and 6%
- Population Membrane Permeable-Phenotype (%) (U2OS; [2]): 55% and 38%
- Population Mitochondria Different-Phenotype (%) (U2OS; [2]): 35% and 47%
- Population Mitotic Cells (%) (U2OS; [2]): 40% and 27%
- Population Normal (%) (U2OS; [2]): 96% and 93%
- Population Pyknosed Nuclei (%) (U2OS; [2]): 17% and 13%
- Population Tubulin-Different-Phenotype (%) (U2OS; [2]): 55% and 43%
- Total Cell Count (U2OS; [2]): 207 and 88
- Population Apoptotic (%) (U2OS; [3]): 80% and 88%
- Population Fragmented Nuclei (%) (U2OS; [3]): 13% and 14%
- Population Healthy Nuclei (%) (U2OS; [3]): 73% and 71%
- Population Hoechst High Intensity Objects (%) (U2OS; [3]): 2% and 1%
- Population Membrane Permeable-Phenotype (%) (U2OS; [3]): 4% and 7%
- Population Mitochondria Different-Phenotype (%) (U2OS; [3]): 1% and 5%
- Population Mitotic Cells (%) (U2OS; [3]): 19% and 11%
- Population Normal (%) (U2OS; [3]): 97% and 98%
- Population Pyknosed Nuclei (%) (U2OS; [3]): 13% and 14%
- Population Tubulin-Different-Phenotype (%) (U2OS; [3]): 2% and 4%
